Data on one compound can be found in ChEMBL document CHEMBL1667749, “Design & synthesis of N'-[substituted] pyridine-4-carbohydrazides as potential anticonvulsant agents” (Eur J Med Chem, 2011).

Active and inactive are the calls of the source. The rule behind the calls is not given here.

Data set [1] deals with Mus musculus. Briefly: Neurotoxicity in albino CF-1 mouse assessed as motor impairment at 300 mg/kg, ip after 0.5 hrs by rotarod test. As to conditions: in vivo. On the set-up: dose 300 mg/kg, route intraperitoneal. It counts as toxicity, organism-based. Put shortly: (§1)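 Minimal motor impairment in male CF-1 mice by rotorod after i.p. dosing; toxic if animal falls off rotating rod 3 times within 1 min. Screen doses 30, 100, 300 mg/kg; quantitative TD50 (95% confidence interval) determined at time of peak effect.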
Background: Falling from the rotarod earlier than controls is read as motor impairment.

Data set [2] has as its system Mus musculus. Briefly: Anticonvulsant activity in ip dosed albino CF-1 mouse assessed as dose required to protect against subcutaneous metrazol-induced seizures after 0.5 hrs. It counts as functional. Put shortly: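 Male albino CF-1 mice (18-25 g) received i.p. compound suspended in 0.5% methyl cellulose at 30, 100 and 300 mg/kg. Metrazol at a dose convulsing 97% of animals was given s.c. in the midline neck fold, and mice were observed 30 min in isolation. A clonic spasm of about 3-5 s was the end point. The value is the minimum dose protecting half or more of the mice.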

For data set [3], the system named is Mus musculus. In words: Anticonvulsant activity in albino CF-1 mouse assessed as protection against maximal electroshock-induced seizures at 300 mg/kg, ip after 4 hrs. It counts as functional, organism-based. Set-up: dose 300 mg/kg. Put shortly: (§2)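 Male CF-1 mice (18–25 g), i.p. in 0.5% methyl cellulose at 30, 100 and 300 mg/kg; MES: 60 Hz, 50 mA, 0.2 s through tetracaine-primed corneal electrodes; protection = abolished hind limb tonic extension. Value given as minimum dose active in half or more of mice.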
(The maximal electroshock test induces tonic seizures with an electrical stimulus.)

Data set [4] has as its system Mus musculus. Briefly: Anticonvulsant activity in albino CF-1 mouse assessed as protection against maximal electroshock-induced seizures at 300 mg/kg, ip after 0.5 hrs. It counts as functional, organism-based. Set-up: dose 300 mg/kg. Put shortly: as §2
The subject of data set [5] is Mus musculus. Briefly: Neurotoxicity in albino CF-1 mouse assessed as motor impairment at 300 mg/kg, ip after 4 hrs by rotarod test. Format: toxicity, organism-based. Set-up: dose 300 mg/kg, route intraperitoneal. As to conditions: in vivo. Put shortly: as §1
Data set [6] has as its system Mus musculus. In words: Anticonvulsant activity in albino CF-1 mouse assessed as protection against subcutaneous metrazol-induced seizures at 300 mg/kg, ip after 4 hrs. It counts as functional, organism-based. Set-up: dose 300 mg/kg. Put shortly: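 Male CF-1 mice, i.p. at 30, 100, 300 mg/kg in 0.5% methyl cellulose; metrazol dose convulsing 97% of animals injected s.c. in midline neck fold, mice isolated and watched 30 min; protected if no 3–5 s clonic spasm episode of limbs, jaws or vibrissae.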

The test system of data set [7] is Mus musculus. In words: Anticonvulsant activity in albino CF-1 mouse assessed as protection against maximal electroshock-induced seizures at 300 mg/kg, ip after 2 hrs. Format: functional, organism-based. Set-up: dose 300 mg/kg. Put shortly: as §2

Turning to `CCCC(CCC)C(=O)[O-].[Na+]` [VALPROATE SODIUM], the values for the Activity result in the data set on Mus musculus [1], with Mus musculus [2] and in the data set with Mus musculus [5] were “Non-toxic”, 300 mg/kg and “Non-toxic”, respectively. Besides, the outcome with Mus musculus [3], with Mus musculus [4], in the data set on Mus musculus [6] and with Mus musculus [7] was inactive.
